# According to PubChem BioAssay:
# The source made the active and inactive calls.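 How the source made its calls, unless noted: active means fluorescence slope higher than the sample average by over 3 SD (cut at about -0.22 in these data, passing the limit was not always enough); inactive means the rest.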
# What was measured:
# [1] = inhibitors of TNFa-induced NFkB p65 translocation, primary screen, imaging, HUVEC, MLSMR starter and 10KST1 sets (AID 438;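 active means inhibition above 20% together with a positive visual image hit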;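 further: compound added about 3h40 before a 20 min TNFalpha stimulation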;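 on inhibition: signal is the nuclear over cytoplasmic p65 intensity ratio per well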); conditions: HUVEC TNFa-induced p65 nuclear translocation; cell count: measured here: nuclei count (cytotoxicity indicator), at 2.08 µM; inhibition: at 2 µM, stronger effect = higher value, 0% TNFa-plus-vehicle, 100% no-TNFa wells
# [2] = inhibitors of mutant huntingtin aggregation, primary screen, imaging, exon1htt(103Q)mCFP cells, high-content imaging (AID 483;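 active means visual image review flags a hit and inhibition of aggregation exceeds 20%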;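 further: compound exposure lasted 3 days before fixation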;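 on nuclei count: percent of the per-plate median nuclei count of sample wells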); conditions: exon1htt(103Q)mCFP cell line, aggregate imaging, at 2 µM; inhibition of aggregation: stronger effect = higher value; nuclei count: measured here: cell count, toxicity
# [3] = inhibitors of E-selectin induction by TNFa, primary screen, imaging, HUVEC, immunofluorescence, MLSMR starter and 10KST1 sets (AID 487;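 active means visually confirmed hit in the image check and inhibition above 20%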;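 on inhibition: signal is fraction of cell area covered by stained E-selectin grains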;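 on nuclei count: 100% = median nuclei count of all wells on the same plate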); conditions: HUVEC TNFalpha-induced E-selectin immunofluorescence imaging, at 2 µM; inhibition: stronger effect = higher value; nuclei count: measured here: cell number, toxicity
# [4] = biological target: Voltage-gated potassium channel subunit beta-2 (Rattus norvegicus) (UniProt P62483); test: KvBeta enzyme negative modulators, primary screen, biochemical, NADPH fluorescence (AID 622); conditions: recombinant KvBeta, 4-cyanobenzaldehyde reduction, at 10 µM, stronger effect = higher value;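 further: slope of raw intensity against log time taken from 70 to 1610 s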
# [5] = biological target: Voltage-gated potassium channel subunit beta-2 (Rattus norvegicus) (UniProt P62483); test: KvBeta positive modulators, primary screen, biochemical, NADPH fluorescence (AID 623;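 active means NADPH fluorescence slope more negative than the mean of all samples by about 3 SD, 99.7% confidence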;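 further: fluorescence intensity change per second fitted from 20 to 320 s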); conditions: Recombinant KvBeta, NADPH fluorescence decrease slope, 10 min; at 10 µM; stronger effect = lower value
# [6] = biological target: Alpha-2C adrenergic receptor (Homo sapiens) (UniProt P18825); test: modulators of alpha2C/GIRK thallium flux, primary screen, cell-based, HEK293 alpha2C/GIRK1/2 (AID 624;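 active means fluorescence slope after compound addition differing from the mean of all screened samples at 99.7% confidence, in either direction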;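 further: slope of fluorescence ratio to pre-addition baseline per second over 15 to 24 s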); conditions: thallium flux BTC fluorescence, at 10 µM, actives lie on both sides
# [7] = inhibitors of larval lipid processing in zebrafish, primary screen, whole organism, PED6 fluorescence, gall bladder and intestine (AID 686;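 active means a full or partial loss of lipid-probe fluorescence in the fish gall bladder, intestine or both, judged by eye; inactive means no fluorescence loss, or compound toxic to the fish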;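 further: larvae 5 to 7 days old with five fish per well; signal comes from phospholipase A2 cleavage of quenched PED6 carried via bile; overnight exposure to compound and PED6 before scoring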); conditions: Zebrafish larvae PED6 lipid processing, fluorescence scoring; screened at 20 µM (by protocol)
# Procedure, shortened: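 Test system – live zebrafish larvae aged 5-7 days, whole organism · Buffer or medium – E3 fish medium · Reagent – quenched phospholipase substrate PED6, 100 nM final, ingested by larvae · Doses – 20 µM single dose · Incubation – overnight compound and PED6 incubation · Technique – visual fluorescence microscopy scoring of gall bladder, gut · Read-out basis – visual per-well fluorescence inhibition score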
# [8] = inhibitors of Sendai virus-induced IRF3 signaling, primary screen, TLR/RLR signaling modifier project, cell-based, Sendai virus stimulus, luciferase, 10K MLSCN set (AID 602276;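 active means inhibition at or above 50% at 10 µM; inactive means inhibition below 50%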;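 further: firefly luciferase from ISG56 promoter only with Renilla not read in this screen; 0% = Sendai virus plus DMSO and 100% = medium plus DMSO without virus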); conditions: HEK293 RL24 IRF3 luciferase reporter, at 10 µM, stronger effect = higher value
# [9] = inhibitors of poly I:C-induced TLR3 signaling, primary screen, cell-based, poly I:C stimulus, luciferase, 10K MLSCN set (AID 602277;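 active means inhibition of the reporter signal at or above 50%; inactive means inhibition below 50%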); conditions: HEK293-TLR3 RL24 IRF3 luciferase reporter, at 10 µM, stronger effect = higher value
# Voltage-gated potassium channel subunit beta-2 (Rattus norvegicus), sequence (P62483 whole entry, looked up): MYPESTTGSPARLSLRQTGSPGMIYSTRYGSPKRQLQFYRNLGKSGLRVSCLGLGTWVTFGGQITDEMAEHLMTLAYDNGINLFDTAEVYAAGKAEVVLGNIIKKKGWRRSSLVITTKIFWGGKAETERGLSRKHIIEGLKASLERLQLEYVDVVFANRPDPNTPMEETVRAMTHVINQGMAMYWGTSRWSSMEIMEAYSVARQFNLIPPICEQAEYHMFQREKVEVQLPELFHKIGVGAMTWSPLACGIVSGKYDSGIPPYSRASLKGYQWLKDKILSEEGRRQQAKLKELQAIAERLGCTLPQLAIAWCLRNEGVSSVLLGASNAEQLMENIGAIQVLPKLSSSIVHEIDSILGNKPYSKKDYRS
# Alpha-2C adrenergic receptor (Homo sapiens), sequence (P18825 whole entry, looked up): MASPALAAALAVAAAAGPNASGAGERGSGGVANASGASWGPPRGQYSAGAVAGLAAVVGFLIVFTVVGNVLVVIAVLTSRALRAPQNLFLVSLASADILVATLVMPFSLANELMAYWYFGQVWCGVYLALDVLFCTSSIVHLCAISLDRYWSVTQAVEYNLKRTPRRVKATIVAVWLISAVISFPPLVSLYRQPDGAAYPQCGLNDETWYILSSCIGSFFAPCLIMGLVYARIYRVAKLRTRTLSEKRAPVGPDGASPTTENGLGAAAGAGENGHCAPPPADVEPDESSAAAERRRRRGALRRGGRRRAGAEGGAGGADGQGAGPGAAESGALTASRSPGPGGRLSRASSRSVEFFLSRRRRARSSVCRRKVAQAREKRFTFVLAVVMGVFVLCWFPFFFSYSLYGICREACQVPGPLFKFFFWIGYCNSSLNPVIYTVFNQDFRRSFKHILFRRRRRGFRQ
Structure (SMILES),cell count [1],inhibition [1],inhibition of aggregation [2],nuclei count [2] [%],inhibition [3],nuclei count [3] [%],fluorescence slope [4],NADPH fluorescence slope [5],slope [6],outcome [7],inhibition [8],inhibition [9]
O=C(O)c1ccc(CSc2ncn[nH]2)cc1,352,-2.9% (inactive),-12.6% (inactive),108,-14.9% (inactive),114,-0.42 (inactive),-2.8e-05 (inactive),0.00649 (inactive),inactive,6.95% (inactive),1.16% (inactive)
Cc1ccc(OCC2Cn3c(nc4c3c(=O)n(C)c(=O)n4C)O2)cc1 (stereo not given),423,1.8% (inactive),22.4% (inactive),104,-13.1% (inactive),120,-0.406 (inactive),-2.7e-05 (inactive),0.00486 (inactive),inactive,17.1% (inactive),11.7% (inactive)
CCCc1cc(N2CCCC2)n2nc(C)c(-c3ccccc3)c2n1,531,-11% (inactive),-13.4% (inactive),112,-22.9% (inactive),122,-0.118 (inactive),9.3e-07 (inactive),0.00457 (inactive),inactive,14% (inactive),-0.253% (inactive)
CCCN1Cc2cccc(C(=O)NC3CCCC3)c2C1=O,653,0.7% (inactive),14% (inactive),95.2,-62.4% (inactive),101,-0.349 (inactive),-6.1e-05 (inactive),0.0059 (inactive),inactive,11.8% (inactive),22.8% (inactive)
CCOc1nc(NCCC2=CCCCC2)nc(N2CCOCC2)n1,450,2.7% (inactive),6.3% (inactive),84,-23.8% (inactive),96.5,-0.364 (inactive),-5.8e-05 (inactive),0.00441 (inactive),inactive,10.2% (inactive),5.8% (inactive)
CCC(c1nnc(SCC(=O)Nc2ccc(C(=O)Nc3ccccc3OC)cc2)o1)N(C)C (stereo not given),464,2.9% (inactive),-11.7% (inactive),102,-70.6% (inactive),90.3,-0.442 (inactive),-7.1e-06 (inactive),0.00416 (inactive),inactive,-5.51% (inactive),98.3% (active)
Cc1csc(NC(=O)c2ccccc2C(=O)O)n1,418,9% (inactive),-16.7% (inactive),111,-46.7% (inactive),116,-0.358 (inactive),-6.8e-05 (inactive),0.00549 (inactive),inactive,5.94% (inactive),3.54% (inactive)
COc1ccccc1OCc1nc2ccccc2[nH]1,391,1.3% (inactive),19.9% (inactive),101,29.8% (inactive),86.3,-0.444 (inactive),-7e-05 (inactive),0.0055 (inactive),inactive,-14.3% (inactive),-80.7% (inactive)
CCCCCCn1c(CN2CCN(Cc3ccccc3)CC2)nc2c1c(=O)n(C)c(=O)n2C,255,-15.1% (inactive),9.8% (inactive),84.1,24.2% (inactive),64,-0.43 (inactive),-5.6e-05 (inactive),0.00491 (inactive),inactive,23% (inactive),17.3% (inactive)
CCOCCCN(Cc1cc2cc(C)cc(C)c2[nH]c1=O)C(=O)N(CC)CC,320,4.5% (inactive),2.5% (inactive),92.2,-15.3% (inactive),106,-0.423 (inactive),-3.6e-05 (inactive),0.00543 (inactive),inactive,-10.7% (inactive),-6.77% (inactive)
O=C(Nc1nnc(C2CCCC2)s1)C1CCN(S(=O)(=O)c2ccc(Cl)cc2)CC1,349,0% (inactive),18.7% (inactive),85.1,-83.1% (inactive),104,-0.345 (inactive),-1.7e-05 (inactive),0.00671 (inactive),inactive,13.4% (inactive),6.21% (inactive)
Cc1ccc2nc3c(cc2c1)CN(Cc1ccco1)C(=NCC1CCCO1)S3 (stereo not given),543,0.7% (inactive),28.7% (inactive),82.4,-2.1% (inactive),106,-0.372 (inactive),-6.6e-05 (inactive),0.00724 (inactive),inactive,13.9% (inactive),11.5% (inactive)
COc1ccccc1N(CC(=O)NC1CCCC1)C(=O)CCC(=O)Nc1cc(C)on1,566,-8.6% (inactive),10.8% (inactive),96.8,-29.3% (inactive),102,-0.408 (inactive),-5.9e-05 (inactive),0.00447 (inactive),inactive,-11.8% (inactive),-11.2% (inactive)
Cc1ccc2cc(C(c3nnnn3C3CCCC3)N3CCN(c4ccc(F)cc4)CC3)c(=O)[nH]c2c1 (stereo not given),586,7.2% (inactive),-4.3% (inactive),99.8,-31.9% (inactive),130,-0.372 (inactive),-4.7e-05 (inactive),0.00624 (inactive),inactive; toxic,23.2% (inactive),34.2% (inactive)
O=C(c1ccco1)c1nnn(Cc2ccccc2)c1-c1ccccc1,346,-4.3% (inactive),4% (inactive),122,-90% (inactive),116,-0.347 (inactive),7.1e-06 (inactive),0.00349 (inactive),inactive,-4.9% (inactive),0.479% (inactive)
CC(CCc1ccccc1)NC(=O)C1CCN(S(=O)(=O)c2cnc[nH]2)CC1 (stereo not given),554,-20.8% (inactive),-7.9% (inactive),107,16.4% (inactive),110,-0.367 (inactive),-5.5e-05 (inactive),0.00556 (inactive),inactive,9.51% (inactive),18% (inactive)
Cc1cccc(C)c1NC(=O)COC(=O)c1nonc1N,429,-1.3% (inactive),3.6% (inactive),99.3,32.7% (inactive),87.2,-0.34 (inactive),-6.4e-05 (inactive),0.0052 (inactive),inactive,4.72% (inactive),2% (inactive)
CCCCCCn1c(CN2CCCC(C)C2)nc2c1c(=O)n(C)c(=O)n2C (stereo not given),302,-3.8% (inactive),-10.6% (inactive),104,-46.9% (inactive),114,-0.396 (inactive),-4.7e-05 (inactive),0.00516 (inactive),inactive,17.5% (inactive),9.02% (inactive)
Cc1onc(-c2c(F)cccc2Cl)c1C(=O)Nc1nc2c(s1)CCCC2,250,5.1% (inactive),14.6% (inactive),101,38.1% (inactive),77.9,-0.467 (inactive),-9.4e-06 (inactive),0.00615 (inactive),inactive,-235% (inactive),99.1% (active)
CCCCCCC(c1c(C)n(C)n(-c2ccccc2)c1=O)c1c(C)n(C)n(-c2ccccc2)c1=O,272,-12.6% (inactive),21% (inactive),59.4,-39.4% (inactive),102,-0.407 (inactive),-5e-05 (inactive),0.00514 (inactive),inactive,7.89% (inactive),7.24% (inactive)
Cc1cnc(C(=O)Nc2ccccc2-n2cccc2)cn1,426,6% (inactive),-9.1% (inactive),107,-157% (inactive),115,-0.379 (inactive),-5.7e-05 (inactive),0.00535 (inactive),inactive,-12.6% (inactive),0.535% (inactive)
O=C(Nc1nnc(SCC(=O)N2CCCCC2)s1)C1CCCCC1,437,-3.4% (inactive),1.9% (inactive),99.2,-34.7% (inactive),118,-0.346 (inactive),-3.5e-05 (inactive),0.00464 (inactive),inactive,9.52% (inactive),13.5% (inactive)
O=S1(=O)CCN2C(=N1)SC1=C2CCN(Cc2ccccc2)C1,514,-3% (inactive),-3.2% (inactive),91.4,-42.3% (inactive),144,-0.434 (inactive),-1e-05 (inactive),0.00453 (inactive),inactive,17% (inactive),13.7% (inactive)
CCc1n[nH]c2c1C(=O)CC(C)(C)C2,438,-5.8% (inactive),4.8% (inactive),97.7,19.5% (inactive),110,-0.382 (inactive),-5e-05 (inactive),0.00556 (inactive),inactive,-8.61% (inactive),-7.25% (inactive)
Cc1cc(NC(=O)CSc2nc(C3CCCCC3)nc3ccccc23)no1,725,-4.4% (inactive),-20.3% (inactive),110,-10.7% (inactive),106,-0.378 (inactive),-5.4e-05 (inactive),0.00411 (inactive),inactive,12.9% (inactive),15.3% (inactive)
